≈ marks a conversion by molar mass, not a printed value.
Key:
[1] = test system: Borrelia spielmanii; assay: Antimicrobial activity against Borrelia spielmanii isolate PHap after 72 hrs by colorimetric assay; assay type: functional; conditions: Borreliella spielmanii
How it was run: (§1)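 Tested in microtiter trays preloaded with lyophilized antibiotics; clinical isolates were low-passage (10 to 20 passages). MIC was read by colorimetric assay after 72 h. MBC was defined as 100% killing in liquid medium at 72 h: aliquots from vials showing no growth were diluted 1:1,000 in BSK and checked for regrowth after 3 weeks of subculture. Values are medians of three independent experiments on separate days.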

[2] = test system: Staphylococcus aureus; assay: Antimicrobial activity against Staphylococcus aureus ATCC 29213 after 72 hrs by colorimetric assay; assay type: functional; conditions: ATCC 29213, 72 h
How it was run: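 Quality-control MIC followed the CLSI method with two changes: BSK medium was used, and the antibiotic-medium preparation was preincubated for 48 h before testing. Tests were run on three different days, and the MIC reported is the median of the three.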

[3] = test system: Borrelia afzelii; assay: Antimicrobial activity against Borrelia afzelii isolate FEM1 after 72 hrs by colorimetric assay; assay type: functional; conditions: Borreliella afzelii, isolate FEM1, 72 h; how it was run: as §1
[4] = test system: Borrelia; assay: Antimicrobial activity against Borrelia clinical isolate after 72 hrs by colorimetric assay; assay type: functional; conditions: for MIC90: Borrelia, 72 h; how it was run: as §1
[5] = test system: Borrelia spielmanii; assay: Antimicrobial activity against Borrelia spielmanii isolate PJes after 72 hrs by colorimetric assay; assay type: functional; conditions: Borreliella spielmanii; how it was run: as §1
[6] = test system: Borrelia spielmanii; assay: Antimicrobial activity against Borrelia spielmanii isolate PC-Eq17 after 120 hrs by colorimetric assay; assay type: functional; conditions: Borreliella spielmanii, isolate PC-Eq17, 120 h
[7] = Antimicrobial activity against Borrelia spielmanii A14S after 72 hrs by colorimetric assay; assay type: functional; conditions: Borreliella spielmanii
How it was run: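 Low-passage isolates (10 to 20 passages) grown in BSK medium were tested in microtiter trays precoated with lyophilized antimicrobials. MIC was read colorimetrically after 72 h. Independent experiments were run on three different days, and the MIC reported is the median of the three.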

[8] = test system: Borrelia spielmanii; assay: Antimicrobial activity against Borrelia spielmanii isolate PMai after 72 hrs by colorimetric assay; assay type: functional; conditions: Borreliella spielmanii; how it was run: as §1
[9] = test system: Borrelia spielmanii; assay: Antimicrobial activity against Borrelia spielmanii isolate TIsar2 after 72 hrs by colorimetric assay; assay type: functional; conditions: Borreliella spielmanii, isolate TIsar2, 72 h; how it was run: as §1
[10] = test system: Borrelia burgdorferi; assay: Antimicrobial activity against Borrelia burgdorferi isolate LW2 after 72 hrs by colorimetric assay; assay type: functional; conditions: Borreliella burgdorferi, isolate LW2, 72 h; how it was run: as §1
[11] = test system: Borrelia afzelii; assay: Antimicrobial activity against Borrelia afzelii isolate G1039 after 72 hrs by colorimetric assay; assay type: functional; conditions: Borreliella afzelii, isolate G1039, 72 h; how it was run: as §1
[12] = test system: Borrelia garinii; assay: Antimicrobial activity against Borrelia garinii isolate PSth after 72 hrs by colorimetric assay; assay type: functional; conditions: Borreliella garinii; how it was run: as §1
[13] = test system: Borrelia spielmanii; assay: Antimicrobial activity against Borrelia spielmanii isolate PSig2 after 72 hrs by colorimetric assay; assay type: functional; conditions: Borreliella spielmanii, isolate PSig2, 72 h; how it was run: as §1
[14] = test system: Borrelia afzelii; assay: Antimicrobial activity against Borrelia afzelii isolate G600 after 72 hrs by colorimetric assay; assay type: functional; conditions: Borreliella afzelii, isolate G600, 72 h; how it was run: as §1
[15] = test system: Borrelia garinii; assay: Antimicrobial activity against Borrelia garinii isolate M2094 after 72 hrs by colorimetric assay; assay type: functional; conditions: Borreliella garinii, isolate M2094, 72 h; how it was run: as §1
[16] = test system: Borrelia spielmanii; assay: Antimicrobial activity against Borrelia spielmanii isolate TIsar3 after 72 hrs by colorimetric assay; assay type: functional; conditions: Borreliella spielmanii, isolate TIsar3, 72 h; how it was run: as §1
[17] = test system: Borrelia garinii; assay: Antimicrobial activity against Borrelia garinii isolate G1 after 72 hrs by colorimetric assay; assay type: functional; conditions: Borreliella garinii, isolate G1, 72 h; how it was run: as §1
[18] = test system: Borrelia spielmanii; assay: Antimicrobial activity against Borrelia spielmanii isolate PC-Eq17 assessed as reduction in bacterial count at 2 ug/ml after 72 hrs; assay type: functional, Borreliella spielmanii; set-up: scale not given: the % may be the effect or the level left
How it was run: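 Time-kill assay: the isolate was exposed to ceftriaxone for up to 120 h. Growth was followed by conventional counts of morphologically intact motile cells and compared with a drug-free growth control. Values are means of two independent experiments run on different days.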

[19] = test system: Borrelia spielmanii; assay: Antimicrobial activity against Borrelia spielmanii isolate PAnz after 72 hrs by colorimetric assay; assay type: functional; conditions: Borreliella spielmanii; how it was run: as §1
[20] = test system: Borrelia spielmanii; assay: Antimicrobial activity against Borrelia spielmanii isolate PC-Eq17 after 72 hrs by colorimetric assay; assay type: functional; conditions: Borreliella spielmanii, isolate PC-Eq17, 72 h; how it was run: as §1
[21] = Antimicrobial activity against Borrelia burgdorferi B31 after 72 hrs by colorimetric assay; assay type: functional; conditions: Borreliella burgdorferi; how it was run: as §1
[22] = test system: Borrelia spielmanii; assay: Antimicrobial activity against Borrelia spielmanii isolate PMew after 72 hrs by colorimetric assay; assay type: functional; conditions: Borreliella spielmanii; how it was run: as §1

CO/N=C(\C(=O)N[C@@H]1C(=O)N2C(C(=O)O)=C(CSc3nc(=O)c(O)nn3C)CS[C@H]12)c1csc(N)n1 [CEFTRIAXONE]
MBC [1]: 2 µg/mL (≈ 3.61 µM) | MIC [1]: 0.0625 µg/mL (≈ 0.113 µM) | MIC [2]: 4 µg/mL (≈ 7.21 µM) | MBC [3]: 2 µg/mL (≈ 3.61 µM) | MIC [3]: 0.0625 µg/mL (≈ 0.113 µM) | MBC90 [4]: 4 µg/mL (≈ 7.21 µM) | MIC90 [4]: 0.0625 µg/mL (≈ 0.113 µM) | MBC [5]: 2 µg/mL (≈ 3.61 µM) | MIC [5]: 0.0312 µg/mL (≈ 0.0563 µM) | MBC [6]: 2 µg/mL (≈ 3.61 µM) | MBC [7]: 0.5 µg/mL (≈ 0.902 µM) | MIC [7]: 0.0312 µg/mL (≈ 0.0563 µM) | MBC [8]: 4 µg/mL (≈ 7.21 µM) | MIC [8]: 0.0625 µg/mL (≈ 0.113 µM) | MBC [9]: 0.5 µg/mL (≈ 0.902 µM) | MIC [9]: 0.0156 µg/mL (≈ 0.0281 µM) | MBC [10]: 4 µg/mL (≈ 7.21 µM) | MIC [10]: 0.0312 µg/mL (≈ 0.0563 µM) | MBC [11]: 0.5 µg/mL (≈ 0.902 µM) | MIC [11]: 0.0312 µg/mL (≈ 0.0563 µM) | MBC [12]: 2 µg/mL (≈ 3.61 µM) | MIC [12]: 0.0312 µg/mL (≈ 0.0563 µM) | MBC [13]: 1 µg/mL (≈ 1.8 µM) | MIC [13]: 0.0312 µg/mL (≈ 0.0563 µM) | MBC [14]: 0.5 µg/mL (≈ 0.902 µM) | MIC [14]: 0.0625 µg/mL (≈ 0.113 µM) | MBC [15]: 2 µg/mL (≈ 3.61 µM) | MIC [15]: 0.0312 µg/mL (≈ 0.0563 µM) | MBC [16]: 0.5 µg/mL (≈ 0.902 µM) | MIC [16]: 0.0625 µg/mL (≈ 0.113 µM) | MBC [17]: 2 µg/mL (≈ 3.61 µM) | MIC [17]: 0.0312 µg/mL (≈ 0.0563 µM) | Activity [18]: 99.9% | MBC [19]: 1 µg/mL (≈ 1.8 µM) | MIC [19]: 0.0156 µg/mL (≈ 0.0281 µM) | MBC [20]: 2 µg/mL (≈ 3.61 µM) | MIC [20]: 0.0312 µg/mL (≈ 0.0563 µM) | MBC [21]: 2 µg/mL (≈ 3.61 µM) | MIC [21]: 0.0312 µg/mL (≈ 0.0563 µM) | MBC [22]: 4 µg/mL (≈ 7.21 µM) | MIC [22]: 0.125 µg/mL (≈ 0.225 µM)

CC[C@H]1OC(=O)[C@H](C)[C@@H](O[C@H]2C[C@@](C)(OC)[C@@H](O)[C@H](C)O2)[C@H](C)[C@@H](O[C@@H]2O[C@H](C)C[C@H](N(C)C)[C@H]2O)[C@](C)(O)C[C@@H](C)C(=O)[C@H](C)[C@@H](O)[C@]1(C)O [ERYTHROMYCIN]
MBC [1]: 2 µg/mL (≈ 2.73 µM) | MIC [1]: 0.0079 µg/mL (≈ 0.0108 µM) | MIC [2]: 0.25 µg/mL (≈ 0.341 µM) | MBC [3]: 2 µg/mL (≈ 2.73 µM) | MIC [3]: 0.0312 µg/mL (≈ 0.0425 µM) | MBC90 [4]: 4 µg/mL (≈ 5.45 µM) | MIC90 [4]: 0.0312 µg/mL (≈ 0.0425 µM) | MBC [5]: 1 µg/mL (≈ 1.36 µM) | MIC [5]: 0.0156 µg/mL (≈ 0.0213 µM) | MBC [7]: 2 µg/mL (≈ 2.73 µM) | MIC [7]: 0.0156 µg/mL (≈ 0.0213 µM) | MBC [8]: 1 µg/mL (≈ 1.36 µM) | MIC [8]: 0.0079 µg/mL (≈ 0.0108 µM) | MBC [9]: 1 µg/mL (≈ 1.36 µM) | MIC [9]: 0.0312 µg/mL (≈ 0.0425 µM) | MBC [10]: 4 µg/mL (≈ 5.45 µM) | MIC [10]: 0.0312 µg/mL (≈ 0.0425 µM) | MBC [11]: 2 µg/mL (≈ 2.73 µM) | MIC [11]: 0.0156 µg/mL (≈ 0.0213 µM) | MBC [12]: 4 µg/mL (≈ 5.45 µM) | MIC [12]: 0.0312 µg/mL (≈ 0.0425 µM) | MBC [13]: 2 µg/mL (≈ 2.73 µM) | MIC [13]: 0.0079 µg/mL (≈ 0.0108 µM) | MBC [14]: 2 µg/mL (≈ 2.73 µM) | MIC [14]: 0.0312 µg/mL (≈ 0.0425 µM) | MBC [15]: 4 µg/mL (≈ 5.45 µM) | MIC [15]: 0.0312 µg/mL (≈ 0.0425 µM) | MBC [16]: 2 µg/mL (≈ 2.73 µM) | MIC [16]: 0.0312 µg/mL (≈ 0.0425 µM) | MBC [17]: 4 µg/mL (≈ 5.45 µM) | MIC [17]: 0.0156 µg/mL (≈ 0.0213 µM) | MBC [19]: 2 µg/mL (≈ 2.73 µM) | MIC [19]: 0.0079 µg/mL (≈ 0.0108 µM) | MBC [20]: 4 µg/mL (≈ 5.45 µM) | MIC [20]: 0.0156 µg/mL (≈ 0.0213 µM) | MBC [21]: 4 µg/mL (≈ 5.45 µM) | MIC [21]: 0.0312 µg/mL (≈ 0.0425 µM) | MBC [22]: 2 µg/mL (≈ 2.73 µM) | MIC [22]: 0.0312 µg/mL (≈ 0.0425 µM)
